Screens as filed in PubChem BioAssay.
Compounds with a hit are over-represented: about 1.9% of the library has one in this group of screens.
DNMT1 block = blocks human DNA methyltransferase DNMT1 | P26358 | DNMT1 molecular beacon, Hinp1I cleavage, fluorescence | inhibition (reported as % activation of signal), % at 10 µM | 360,000 tested, 0.83% active | AID 588458; in the data active = inhibition above about 50%
LMPTP block = LMPTP (human) inhibition; P24666; recombinant LMPTP-A, OMFP fluorogenic substrate, fluorescence intensity; inhibition, % at 20 µM; 360,000 tested, 0.22% active; AID 651560;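 active = compounds that cut the enzyme signal by at least half of the control window in the single-dose screen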;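 note: plate controls were DMSO wells with enzyme plus substrate for no effect and substrate without enzyme for full effect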
Target sequence (P24666 whole entry, looked up): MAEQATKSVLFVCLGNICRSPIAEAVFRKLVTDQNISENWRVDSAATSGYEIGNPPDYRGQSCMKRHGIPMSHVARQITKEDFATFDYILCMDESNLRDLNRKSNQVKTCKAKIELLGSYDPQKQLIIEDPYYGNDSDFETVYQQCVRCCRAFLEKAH
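Assay system: LMPTP-A enzyme. Input: 0.625 nM LMPTP-A final. Probe or stimulus: 400 µM OMFP. Compound dosing: single 20 µM dose. Schedule: 50 min dark incubation at room temperature. Detection: fluorescence intensity of OMFP turnover product. Read-out: percent inhibition versus substrate-only and uninhibited controls. Benchmarks: no-enzyme low control, uninhibited high control.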
SUMO1-SIM PPI = alters human SUMO1 binding to SIM partners; P63165; SUMO1 binding to a labelled peptide, TR-FRET, 1 h; inhibition, % at 20 µM; 360,000 tested, 0.33% active; AID 602429; in the data active = inhibition above about 37%
Target sequence (P63165 whole entry, looked up): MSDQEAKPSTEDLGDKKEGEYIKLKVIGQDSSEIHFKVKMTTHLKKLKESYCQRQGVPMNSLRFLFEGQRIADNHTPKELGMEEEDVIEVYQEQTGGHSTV
STEP inh = STEP (human) phosphatase inhibition; 360,000 tested, 0.25% active; inhibition, % at 20 µM; recombinant STEP, OMFP fluorogenic substrate, fluorescence;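 active = inhibition at 20 µM, scaled per plate between control wells, above about 37%, limit read from the data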;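 note: 0% = DMSO with enzyme and substrate and 100% = substrate only without enzyme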
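Also added – OMFP at 25 µM · Test system – STEP tyrosine phosphatase · Technique – FITC-channel fluorescence of OMFP product · Schedule – 20 min at room temperature, dark · Evaluation – control-normalized % inhibition with plate pattern correction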
Scp-1 inhibitor = blocks human Scp-1 phosphatase activity | Q9GZU7 | Recombinant Scp1, phosphopeptide, malachite green phosphate absorbance | inhibition, % at 20 µM | 340,000 tested, 0.88% active;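 active = inhibition above about 50% at 20 µM, limit read from the data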;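 note: plate controls were DMSO wells with enzyme for no effect and wells lacking enzyme for full effect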
Target sequence (Q9GZU7 76-261 limits assumed): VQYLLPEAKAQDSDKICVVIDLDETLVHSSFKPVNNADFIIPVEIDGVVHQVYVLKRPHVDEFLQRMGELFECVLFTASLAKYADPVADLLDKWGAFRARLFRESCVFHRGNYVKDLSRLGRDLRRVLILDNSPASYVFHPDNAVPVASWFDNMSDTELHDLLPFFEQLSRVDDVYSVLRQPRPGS
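Test system: SCP-1 catalytic domain; Buffer or medium: Acidic Tris acetate buffer with magnesium and detergent; Also added: Phosphorylated 17-residue peptide substrate; Compound: single 20 µM dose, 1% DMSO; Schedule: enzyme reaction 45 min at room temperature, colour 5 min, stabilisation 30 min; Signal: Phosphate-binding colour reagent, absorbance read at 630 nm.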
UBC9 SUMO inh = inhibitors of human SUMOylation (UBC9); P63279; HTRF SUMOylation assay, SAE1/SAE2 + UBC9, in vitro; inhibition, % at 35 µM; 290,000 tested, 0.36% active; AID 2006; in the data active = inhibition above about 50%, passing the limit was not always enough; inconclusive = no clear call, values can overlap the other calls
Target sequence (P63279 whole entry, looked up): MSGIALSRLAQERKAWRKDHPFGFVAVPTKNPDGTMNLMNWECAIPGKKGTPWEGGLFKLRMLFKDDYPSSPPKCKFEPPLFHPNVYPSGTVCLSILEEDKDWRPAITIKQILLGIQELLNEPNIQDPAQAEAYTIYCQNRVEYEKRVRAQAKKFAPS
An asterisk follows results filed as active; i = inactive; u = inconclusive; x = not tested or not shown; + = active, no number; ! = not active in a repeat.

SMILES | DNMT1 block | LMPTP block | SUMO1-SIM PPI | STEP inh | Scp-1 inhibitor | UBC9 SUMO inh
COc1ccc(C(=O)Nc2ccc(NC(=O)c3cccs3)cn2)cc1 | 8.6 | 0.9 | 45.7* | 1.3 | -0.6 | 5.8
O=C(CC1S/C(=N/N=C/C=C/c2ccccc2)NC1=O)Nc1ccc(Cl)c(Cl)c1 (stereo not drawn) | 26.0 | 2.3 | 3.9 | 2.4 | -5.2 | 67.9*
CCCCC(C(=O)OCC)C(N)Cc1ccc(F)cc1 (stereo not drawn) | 5.1 | -0.9 | 1.4 | 1.2 | -4.7 | 74.0*
CCN(CC(=O)Nc1ccc2c(c1)OCCO2)C(=O)CC(NC(C)=O)c1ccccc1 (stereo not drawn) | 2.8 | -0.9 | -2.7 | 2.1 | -2.0 | x
Cc1cc(C)c(Nc2cc(S(=O)(=O)O)c(N)c3c2C(=O)c2ccccc2C3=O)c(C)c1 | 79.9* | 33.3 | 74.0* | 1.6 | 27.4 | 44.6
O=C(N/N=C/c1ccc(O)cc1)c1cccc(C(F)(F)F)c1 | -8.1 | -0.8 | -3.6 | -3.4 | -12.2 | 3.2
COc1cc([N+](=O)[O-])ccc1NC(=O)COC(=O)c1ccc(NC(N)=O)cc1 | 3.0 | 19.2 | 44.9* | 2.5 | -5.4 | -15.2
O=C1NC(=S)S/C1=C\C=C\c1ccc([N+](=O)[O-])o1 | 91.1* | 82.1* | 97.0* | 65.9* | 87.0* | 86.4*
C[C@@H]1COC(=O)[C@H](Cc2ccc(F)cc2)C/C=C\C[C@@H](CC(=O)N[C@H](CO)Cc2ccccc2)C(=O)N1 | -0.2 | 2.0 | 8.1 | 0.2 | 12.2 | x
Cc1cc(Nc2c(C)n(C)n(-c3ccccc3)c2=O)c2ccccc2n1 | 3.0 | 2.2 | -2.5 | -0.2 | -2.1 | 4.1
O=C(Nc1nccs1)c1cc(-c2ccccc2)nc2ccccc12 | -0.6 | 3.0 | -4.3 | -2.1 | -5.1 | -9.1
CCCCc1cc(=O)oc2cc(OCC(=O)N3CCC(C(=O)O)(c4ccccc4)CC3)ccc12 | -0.5 | -1.0 | 10.5 | 2.9 | -1.3 | 6.9
CCOC(=O)c1ccc2c(c1)nc(-c1ccc(F)cc1)c1nccn12 | 17.7 | -1.0 | 47.8* | -0.6 | -0.8 | 2.2
CCN(CC)CCOC(=O)c1ccc(N/C=C(/C#N)c2nc(-c3ccc(OC)cc3)cs2)cc1 | 36.3 | 4.5 | 81.3* | 11.0 | 11.2 | 20.1
CCCN(C(=O)c1cc(-c2ccco2)nc2ccccc12)c1c(N)n(Cc2ccccc2)c(=O)[nH]c1=O | 37.8 | 13.3 | 0.2 | 5.8 | 74.4* | x
COC(=O)c1c(N)n(-c2ccc(N3CCOCC3)cc2)c2nc3ccccc3nc12 | x | x | x | x | x | 51.6*
CCN1/C(=C/c2ccc3cc(C)ccc3[n+]2CC)Sc2cc(C)c(C)cc21 | -5.1 | 65.1* | -55.3 | 0.1 | 18.6 | -7.4
O=C(O)c1cccc(N2C(=O)/C(=C/c3ccc(SCc4ccc(Cl)cc4)o3)SC2=S)c1 | 83.9* | 49.4 | 69.9* | 15.8 | 69.7* | x
Cc1ccc(NC(=O)C2CCCN2C(=O)c2cccs2)c(C)c1 (stereo not drawn) | 0.5 | -2.3 | -9.6 | -3.2 | 17.0 | 9.7
Nc1ccc(C(=O)N/N=C\c2cc(N=Nc3cccc4ccccc34)ccc2O)cc1 | 43.8 | 3.9 | 65.2* | 10.1 | 37.7 | -4.0
Cc1c(C(=O)Nc2nc(-c3ccccn3)cs2)oc2ccccc12 | -9.1 | 4.4 | 7.2 | 77.1* | 9.5 | x
C/C(=N\NC(=O)c1cc(-c2ccco2)nc2ccccc12)c1cccnc1 | -6.1 | 2.3 | 9.6 | 1.9 | -3.4 | 60.1*
COc1ccc(C(=O)N/N=C(\C)CC(=O)Nc2ccc3ccccc3c2)c(OC)c1 | -1.7 | 1.6 | -6.4 | -1.7 | -22.1 | -8.7
CC1CCN(Cc2c(C(=O)N/N=C/c3cc(Cl)ccc3O)nnn2-c2nonc2N)CC1 | 41.8 | -0.8 | -7.4 | 0.4 | -9.8 | 81.8*
CCCCN1C(=O)C(=Nc2cccc3cnccc23)c2ccccc21 | -7.2 | -1.3 | -14.2 | 2.4 | 3.3 | 98.7*
SMILES | DNMT1 block | LMPTP block | SUMO1-SIM PPI | STEP inh | Scp-1 inhibitor | UBC9 SUMO inh
CC(=Cc1ccccc1)C=C1SC(=S)N(CCCC(=O)Nc2ccc(C(=O)O)c(O)c2)C1=O | 70.5* | 45.0 | -0.6 | 6.5 | x | x
O=C(Nc1c[nH]c(=O)[nH]c1=O)c1cc([N+](=O)[O-])cc([N+](=O)[O-])c1 | -1.4 | -1.1 | -38.2 | 0.9 | -7.3 | -0.6
O=C1CNc2cc(Cl)ccc2N1 | -0.9 | -0.3 | -14.2 | -1.7 | x | x
O=C(NCc1ccccc1)/C(=C/c1ccccc1)NC(=O)c1ccco1 | -3.2 | -0.8 | 1.1 | 1.3 | -0.6 | -4.7
O=C(Cc1cccs1)Nc1ccc(-c2nnn(CC(=O)N3CCOCC3)n2)cc1 | x | x | x | x | 78.9* | 33.2
N=c1c(C(=O)NCc2ccco2)cc2c(=O)n3ccccc3nc2n1CCc1ccccc1 | 26.8 | 54.7* | -7.3 | -0.6 | 0.8 | 40.7
CCN(CC)Cc1cc(Nc2c3ccccc3nc3c4ccccc4n(C)c23)cc(CN(CC)CC)c1O | 20.2 | 76.8* | -46.9 | 2.6 | -7.6 | x
CC(=O)OC[C@]12CC[C@H]3[C@@](C)(CC[C@H]4C(C)(C)CCC[C@]34C)[C@@H]1CC(C1=CC(=O)OC1O)O2 (stereo partly drawn) | 57.6* | 4.1 | 74.3* | 1.0 | x | x
Cc1ccc(C2C(C(=O)O)c3ccccc3C(=O)N2C)o1 (stereo not drawn) | -0.8 | -1.4 | -2.5 | -2.3 | -10.7 | -11.8
CC(C)(C)c1ccccc1NC(=O)CN1C(=O)NC(Cc2ccccc2)C1=O (stereo not drawn) | 0.1 | -0.4 | -2.0 | -1.6 | -3.9 | x
O=C(/C=C/[C@H]1O[C@@H](n2ccc(=O)[nH]c2=O)[C@H](O)[C@@H]1O)NCCc1cccs1 | 1.4 | -2.7 | 0.7 | -1.3 | x | x
NC(=O)c1ccc2c(=O)n3c(-c4cc(Cl)c(N)c(Cl)c4)csc3nc2c1 | -6.7 | 7.8 | 56.2* | 9.5 | 7.9 | 18.6
OC(CSc1ccccc1)CN1CCN(c2ccccc2)CC1 (stereo not drawn) | 1.4 | 0.5 | 11.6 | -0.4 | -2.7 | x
Nc1c(/C=C2/C=CC(=O)C(O)=C2)c(=O)nc2sc(CC(=O)N3CCCC3)nn12 | 21.1 | 3.7 | -7.7 | 4.6 | 87.9* | 6.1
Cc1nn(C)cc1/C=C/C(=O)c1ccc(O)cc1 | -4.2 | -2.5 | -9.2 | -2.3 | 1.6 | -7.5
Nc1c(/C=C2/C=CC(=O)C(O)=C2)c(=O)nc2sc(CC(=O)N3CCCCC3)nn12 | 81.3* | 65.0* | 45.2* | 13.3 | 72.5* | 25.1
CC(CNC(=O)C1CCCN(S(=O)(=O)N2CCOCC2)C1)c1ccccc1 (stereo not drawn) | 2.3 | 0.4 | 0.4 | 8.1 | -5.2 | 2.2
CCOc1ccc(C(=S)N2CCCC2)cc1 | -3.5 | -3.0 | 0.0 | -1.5 | -5.0 | 10.5
Cc1c2cc(O)c(=O)cc-2oc2cc(O)c(O)cc12 | 185.6* | 80.0* | 22.5 | -54.1 | 71.4* | 91.9*!
O=C(NCc1ccco1)c1cccn2c(=O)c3cc4ccccc4cc3nc12 | x | x | x | x | x | 77.8*
O=[N+]([O-])c1cc(CN2CCCC2)c2cccnc2c1O | -8.8 | 73.8* | 1.2 | 9.0 | 35.2 | 48.8
COc1ccc(-c2csc(NC(=S)NC(=O)/C=C/c3ccco3)n2)cc1OC | -7.7 | 0.7 | 57.7* | 5.2 | -2.6 | 54.5
CC(C)[C@H](CO)Nc1nc(Nc2ccc(Cl)c(C(=O)O)c2)c2ncn(C(C)C)c2n1 | 1.3 | 0.6 | 69.0* | -2.0 | 4.0 | 19.4
